Laboratory results as given in ChEMBL document CHEMBL1641443, “Design, synthesis and biological evaluation of small molecule inhibitors of CD4-gp120 binding based on virtual screening” (Bioorg Med Chem, 2011).

Columns and labels:
[1] = target: Envelope glycoprotein gp160 (Human immunodeficiency virus type 1 group M subtype B (isolate YU-2)(HIV-1), UniProt P35961); experiment: Binding affinity to HIV1 YU2 gp120 by isothermal titration calorimetry assay; parameters: species or system Human immunodeficiency virus type 1 (isolate YU2)
Outline: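 ITC at 25 °C. Cell held gp120 at about 2 μM in PBS pH 7.4 with 2% DMSO. Heat per injection taken from the integrated signal. Kd from a single run unless noted otherwise.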

[2] = system: Human immunodeficiency virus 1; experiment: Antiviral activity against recombinant HIV1 YU2 in Cf2Th-CCR5 cells assessed as viral infectivity by luciferase assasy relative to JRC-II-191; type: functional, isolate YU2

| Compound | Kd ([1]; read-out: Kd) [µM] | fold change (FC) [2] | Kd [1] |
| --- | --- | --- | --- |
| CCCN1CCCC(NC(=O)C(=O)Nc2ccc(Cl)c(F)c2)C1 (stereo not given) | 3.3 | 0.5 |  |
| CC1(C)CC(CNC(=O)C(=O)Nc2ccc(Cl)c(F)c2)CC(C)(C)N1 | 2.2 | 0.09 |  |
| CN1CCC(NC(=O)C(=O)Nc2ccc(Cl)c(F)c2)CC1 | 9.4 | 0.1 |  |
| CCCN1CCC(NC(=O)C(=O)Nc2ccc(Cl)c(F)c2)CC1 | 4.2 | 0.2 |  |
| CC(C)N1CCC(NC(=O)C(=O)Nc2ccc(Cl)c(F)c2)CC1 | 1.9 | 0 |  |
| O=C(NCC1CCNCC1)C(=O)Nc1ccc(Cl)c(F)c1 | 3 | 0 |  |
| CN1CCC(CNC(=O)C(=O)Nc2ccc(Cl)c(F)c2)CC1 | 4.3 | 0.3 |  |
| CC1(C)CC(NC(=O)C(=O)Nc2ccc(Cl)c(F)c2)CC(C)(C)C1 |  | 0.1 | Not Active |
| CC1(C)CC(NC(=O)C(=O)Nc2ccc(Cl)c(F)c2)CC(C)(C)O1 | 1 | 0 |  |
| CN1CCCC(NC(=O)C(=O)Nc2ccc(Cl)c(F)c2)C1 (stereo not given) | 4.2 | 0.7 |  |
| CN1CCCC(CNC(=O)C(=O)Nc2ccc(Cl)c(F)c2)C1 (stereo not given) | 2.5 | 0.3 |  |
| CC(C)N1CCCCC1CCNC(=O)C(=O)Nc1ccc(Cl)c(F)c1 (stereo not given) | 2.3 | 0 |  |
| Cc1n[nH]c(C)c1CNC(=O)C(=O)Nc1ccc(Cl)c(F)c1 | 4 | 0.1 |  |
| O=C(NC[C@@]12CCC[C@@H]1CNC2)C(=O)Nc1ccc(Cl)c(F)c1 | 3.1 | 0 |  |
| O=C(NCC1NCCc2ccccc21)C(=O)Nc1ccc(Cl)c(F)c1 (stereo not given) | 1.2 | 0.6 |  |
| CCN1CCCC1CNC(=O)C(=O)Nc1ccc(Cl)c(F)c1 (stereo not given) | 2.1 | 0 |  |
| O=C(Nc1ccc(Cl)c(F)c1)C(=O)NC1CCNC2(CCC2)C1 (stereo not given) | 0.6 | 2.6 |  |
| C[C@@H]1CCC[C@H](C)N1CCNC(=O)C(=O)Nc1ccc(Cl)c(F)c1 | 1.6 | 0.2 |  |
| O=C(NCC1CCCN(CCO)C1)C(=O)Nc1ccc(Cl)c(F)c1 (stereo not given) | 3.2 | 0 |  |
| CC1(C)O[C@@H](CN)[C@H](CNC(=O)C(=O)Nc2ccc(Cl)c(F)c2)O1 | 2.6 | 1.5 |  |
